A selection: hits, their analogues and other compounds. The true share with any hit is near 1.8%.
STAT3 inh = IL-6 driven STAT3 reporter inhibitors, primary screen, U3A cells, luciferase, luminescence, MLSCN library. IL-6 STAT3-luciferase reporter; host cell line lacks STAT1. inhibition, % at 5.5 µM. 0.89% of 190,000 active. AID 862, 2007;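 active means inhibition above the mean inhibition across all screened compounds plus 3 SD, cut at about 44% in these data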;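 further: 0% = DMSO only wells and 100% = 100 µM nifuroxazide control wells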
PERK inhibitor = block of dimerizer-induced PERK translation repression, primary screen, PERK inhibitor project, CHO PERK-DD cells, SEAP luminescence, HTS; CHO PERK-DD fusion, SEAP luminescence translation reporter; inhibition, % at 5.6 µM; 0.17% of 220,000 active; AID 1416, 2008;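 active means inhibition above the mean inhibition of all tested compounds plus 3 SD, set separately per screening campaign, cut at about 2.9% in these data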;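 further: PERK kinase domain activated by AP20187 dimerizer at 100 nM; 0% = DMSO with dimerizer and 100% = rapamycin at 8.4 µM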
Target sequence (Q9NZJ5 whole entry, looked up, the tested form may be a part): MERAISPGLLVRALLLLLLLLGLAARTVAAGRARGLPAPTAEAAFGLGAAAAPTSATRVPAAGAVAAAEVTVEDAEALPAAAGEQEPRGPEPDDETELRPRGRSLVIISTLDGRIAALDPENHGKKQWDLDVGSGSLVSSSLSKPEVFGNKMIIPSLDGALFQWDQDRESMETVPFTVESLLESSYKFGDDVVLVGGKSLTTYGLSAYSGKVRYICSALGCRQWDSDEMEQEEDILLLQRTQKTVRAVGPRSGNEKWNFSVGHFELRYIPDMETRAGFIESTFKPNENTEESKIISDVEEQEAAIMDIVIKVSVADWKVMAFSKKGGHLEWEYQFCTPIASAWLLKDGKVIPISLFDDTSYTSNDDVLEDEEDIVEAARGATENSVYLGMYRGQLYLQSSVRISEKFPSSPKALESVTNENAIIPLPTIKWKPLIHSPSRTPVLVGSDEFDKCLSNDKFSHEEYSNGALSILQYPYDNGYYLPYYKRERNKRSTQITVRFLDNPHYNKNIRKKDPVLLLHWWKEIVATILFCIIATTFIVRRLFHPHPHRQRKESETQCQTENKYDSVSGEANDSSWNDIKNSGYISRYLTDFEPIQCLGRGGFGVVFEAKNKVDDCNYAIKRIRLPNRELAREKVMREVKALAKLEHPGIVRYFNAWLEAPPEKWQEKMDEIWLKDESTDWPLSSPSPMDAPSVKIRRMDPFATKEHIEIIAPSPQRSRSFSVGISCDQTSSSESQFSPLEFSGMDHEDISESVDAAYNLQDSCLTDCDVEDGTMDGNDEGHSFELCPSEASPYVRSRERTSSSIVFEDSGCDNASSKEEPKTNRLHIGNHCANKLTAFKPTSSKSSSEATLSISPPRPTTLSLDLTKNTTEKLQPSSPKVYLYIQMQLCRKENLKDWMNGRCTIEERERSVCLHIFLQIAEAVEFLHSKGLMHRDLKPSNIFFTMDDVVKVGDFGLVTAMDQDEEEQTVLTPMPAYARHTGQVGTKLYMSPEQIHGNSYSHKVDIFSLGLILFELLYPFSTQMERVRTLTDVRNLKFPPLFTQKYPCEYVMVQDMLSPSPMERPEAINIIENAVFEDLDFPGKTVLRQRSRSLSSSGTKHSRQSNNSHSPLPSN
STAT1 blocker = STAT1 signaling inhibitors, primary screen, cell-based, HTS, luciferase reporter | NIH 3T3 STAT1-luciferase reporter, IFN-gamma, luminescence | inhibition, % at 5.5 µM | 0.35% of 200,000 active | AID 920, 2007;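 active means inhibition above a set limit, the mean inhibition across all tested compounds plus 3 SD, cut at about 34% in these data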;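 further: 0% = IFN-gamma with DMSO and 100% = IFN-gamma with 300 µM nifuroxazide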
STAT3 act-1 = IL-6 driven STAT3 reporter potentiators, primary screen, U3A cells, luciferase, luminescence, MLSCN library. AID 871, 2007. activation (% of control), % at 5.6 µM. 0.91% of 190,000 active. IL-6 STAT3-luciferase reporter; 100% = signal with IL-6 EC80 alone;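 active means activation above the screen-wide mean of compound activation plus 3 SD, cut at about 130% in these data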;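 further: 0% = background luminescence of wells with medium and substrate only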
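Test system: Human STAT1-deficient U3A cells with stable STAT3-luciferase reporter | Also added: Interleukin-6, 33 ng/mL | Timing: Compound pre-incubation 1 h before IL-6, then 6 h stimulation at 37 °C | Technique: Luciferase reporter luminescence | Read-out: Percent of IL-6-only median luminescence | Benchmarks: IL-6-only wells as 100% reference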
STAT3 act-2 = STAT3 reporter potentiators, retest of hits, confirmation, U3A cells, luciferase, luminescence. shares compounds with STAT3 act-1. IL-6 potentiation; U3A cells lack STAT1; 100 means same as IL-6 alone. potentiation (% of control), % at 5.7 µM. 64% of 1,200 active;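 active means percent activation of the STAT3 luciferase reporter above a set limit taken from the earlier primary screen, cut at about 130% in these data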;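 further: 0% = background signal of medium plus substrate and 100% = median of IL-6 with DMSO wells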
NFkB act 2 = NF-kB reporter activators in human cells, counter-screen for STAT3 activator project; shares compounds with STAT3 act-1; NF-kappaB reporter activation; activation (% of control), % at 5.7 µM; 11% of 1,200 active; AID 1309, 2008; in the data active means activation above about 120%;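 further: reporter induced by TNF-alpha stimulation; 100% = median of stimulated DMSO wells and 0% = no signal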
STAT1 act STAT3c = STAT1 reporter activators, IFN-gamma induced, counter-screen for STAT3 activator project, cell-based, NIH 3T3, luciferase luminescence. shares compounds with STAT3 act-1. activation (% of control), % at 5.7 µM. AID 1318, 2008. NIH 3T3 STAT1-luciferase reporter. 13% of 1,200 active;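 active means activation above the solvent-only control well mean plus 3 SD, set per screening run, cut at about 120% in these data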;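 further: 100% = IFN-gamma with DMSO median signal so 100% means no change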
* hit, by the source's call; x = not tested or not shown.

SMILES	STAT3 inh	PERK inhibitor	STAT1 blocker	STAT3 act-1	STAT3 act-2	NFkB act 2	STAT1 act STAT3c
O=C/C(=C\Nc1ccc(Cl)cn1)c1nc2ccccc2o1	-40	-1	12	137*	112	106	97
COc1cccc(CN(C)C(=O)c2cc(COc3c(F)cccc3F)on2)c1	20	0	1	86	x	x	x
CN1/C(=C\C(=O)COC(=O)c2ccc(O)c(O)c2)C(C)(C)c2ccccc21	6	1	11	96	x	x	x
C[C@H](NS(=O)(=O)c1ccccc1)C(=O)OCC(=O)NC(=O)Nc1ccc2c(c1)OCCO2	-2	1	-8	104	x	x	x
Cc1c(C(=O)Oc2cccc3ccccc23)cnn1-c1ccccc1	-28	0	-18	124	x	x	x
CC(=O)NCCC(=O)N1CCc2c([nH]c3ccccc23)C1c1cccc(Cl)c1 (stereo not given)	-55	0	-6	150*	143*	101	91
COc1cc(NC(=O)c2cc(C3CC3)on2)c(OC)cc1Cl	-60	1	1	159*	150*	103	98
Cc1nc2c(oc3ccccc32)c(=O)o1	-88	0	-2	174*	159*	116	107
Cn1c(=O)c2ncn(CC(=O)O)c2n(C)c1=O	x	0	x	x	x	x	x
Nc1cccc(C2=Nc3cccc4cccc(c34)N2)c1	-63	1	1	147*	157*	103	105
CC(=O)n1cc(Nc2ccccc2C(=O)O)c2ccccc21	-60	1	14	156*	162*	108	111
COc1ccccc1N=c1sc2ccccc2n1C	4	1	-1	99	x	x	x
O=c1c2ccccc2nc(SCc2nc3ccccc3s2)n1CCCO	-35	0	-29	137*	151*	121*	151*
Cc1ccc(N2C(=O)CSCC2=O)cc1	5	-1	7	96	x	x	x
Cc1cccc2sc(NC(=O)CSc3nc4ccccc4o3)nc12	-44	0	9	136*	115	102	94
Cc1oc(/N=C/c2ccc(Cl)cc2)c(C#N)c1C	-50	1	-9	146*	136*	104	113
COc1cc([C@@H]2c3cc4c(cc3[C@H](O)[C@H]3COC(=O)[C@H]23)OCO4)cc(OC)c1OC	-57	0	-14	152*	118	164*	108
Cc1cc(C)nc(SC2CCCCC2O)n1 (stereo not given)	-41	1	5	136*	112	97	99
O=C(COc1ccccc1CNCc1ccccc1)Nc1ccccc1	-51	-2	-6	143*	123	111	105
Cc1cccc(NC(=O)CN(C)S(=O)(=O)c2ccc(Cl)cc2)n1	2	-1	-1	104	x	x	x
CCOC(=O)CSc1nc2sc(C)c(C)c2c(=O)n1N	7	0	-3	92	x	x	x
O=C(O)C1C2C=CC(C2)C1C(=O)NCc1cccs1 (stereo not given)	7	-1	3	98	x	x	x
CCN(CC)S(=O)(=O)c1cccc(-c2nnc(SCCCC(=O)c3ccccc3)o2)c1	5	0	10	99	x	x	x
O=C1Cc2ccccc2C(=O)N1CCc1ccccc1	-55	-1	1	155*	136*	102	97
CC(=O)c1cc(C(=O)N2CCc3c([nH]c4ccccc34)C2C2CCCCC2)[nH]n1 (stereo not given)	-56	-1	0	157*	155*	104	96
SMILES	STAT3 inh	PERK inhibitor	STAT1 blocker	STAT3 act-1	STAT3 act-2	NFkB act 2	STAT1 act STAT3c
COc1ccc(-c2csc(NC(=O)c3ccc(OCC(=O)N4CCOCC4)c(OC)c3)n2)cc1OC	7	-1	2	94	x	x	x
Cc1nc2ccc(NC(=O)CCS(=O)(=O)c3ccccc3)cc2s1	-12	-1	-22	107	x	x	x
COC(=O)Nc1ccc(S(=O)(=O)N2CCN(C)CC2)cc1	2	1	-1	99	x	x	x
Fc1ccc(-c2nc3n(n2)Cc2ccccc2-3)cc1	-15	1	-15	117	x	x	x
COc1ccc(NC(=O)N2CCn3c2nc2ccccc23)cc1	-59	-1	-3	151*	137*	105	98
CCC1=NN=C(c2ccc(F)cc2)C(c2c[nH]c3ccccc23)N1O (stereo not given)	-71	1	-1	163*	159*	104	112
Brc1cccc(-c2nc(-c3ccncc3)no2)c1	13	1	-18	94	x	x	x
Cc1ccn2cc(C(=O)Nc3ccccc3N3CCOCC3)nc2c1	18	0	-13	92	x	x	x
COc1ccc(-c2cn3ccccc3n2)cc1	x	0	x	x	x	x	x
C=CCSc1nnc(-c2cc3c(s2)-c2ccccc2CC3)o1	-55	-1	-15	151*	145*	109	116
NC(=O)Cn1c(=O)n(Cc2ccco2)c(=O)c2c3c(sc21)CCCCC3	-55	1	5	147*	131	105	105
O=C(N/N=C/c1ccccc1)c1ccco1	x	1	x	x	x	x	x
O=C1CN(C(=O)c2cc3ccccc3o2)c2ccccc2N1	7	0	-12	96	x	x	x
COc1ccc(-c2ccc(CCC(=O)O)n2CC2CCCO2)cc1 (stereo not given)	7	0	7	98	x	x	x
COc1ccc(NC(=O)COC(=O)/C=C/c2ccccc2[N+](=O)[O-])cc1	-11	1	0	112	x	x	x
C(=N\Nc1ncnc2sc3c(c12)CCC3)/c1cccs1	-59	-2	8	152*	142*	110	95
Cc1cc(-c2nn3c(-c4ccccc4)nnc3s2)c2ccccc2n1	-66	-1	31	156*	139*	99	81
O=C(CSc1nc(C2CC2)nc2ccccc12)N1c2ccccc2Sc2ccc(C(F)(F)F)cc21	-48	0	3	145*	123	110	98
CCOc1ncccc1C(=O)OCc1ccc(Cl)cc1	9	0	1	96	x	x	x
CN(O)/C=C1\C(=O)Nc2ccccc21	-50	2	-3	142*	115	98	103
